According to publication PMC2134812 (The Journal of Cell Biology, 1997):
“Also recorded” adds a separate entry of the source.

B1: NGF: mature 118aa NGF peptide (protein)
chain: SSTHPVFHMGEFSVCDSVSVWVGDKTTATDIKGKEVTVLAEVNINNSVFRQYFFETKCRASNPVESGCRGIDSKHWNSYCTTTHTFVKALTTDEKQAAWRFIRIDTACVCVLSRKATRRG

Tests used:
[1] = system: B5 and SH-SY5Y cells; assay: Competition of 125I-LIP2 binding; design: species or system human; settings: 2 μM competitor, preincubated 1 h at 4°C, 10 nM 125I-LIP2
[2] = target: specific receptors (binding sites) for LIP2 on B5 human prostatic adenocarcinoma cells (human (endogenous in B5)); assay: radioligand binding
[3] = system: PC12 cells; assay: F-actin redistribution in PC12 cells; format: cell-based, rat
How it was run: (§1)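 B5 cells and PC12 cells were seeded in RPMI-1640 with 1% horse serum, with PC12 cells on poly-D-lysine. After 18 h, cells were exposed for 2 min at 37°C to test peptide (10−7, 10−8 or 10−9 M) or 100 ng/ml NGF. For PC12, a control peptide was used at 10−6 and 10−7 M. Cells were PBS-washed, fixed in 3% paraformaldehyde for 20 min and permeabilised in 0.1% Triton X-100 for 2 min. F-actin was stained with phallacidin–BODIPY or phalloidin–rhodamine and examined by fluorescence microscopy.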

[4] = system: B5 cells; assay: F-actin redistribution in B5 cells; format: cell-based, human; settings: 2 min at 37°C; LIP1, LIP2 or 100 ng/ml NGF
How it was run: as §1

[5] = system: PC12 cells; assay: Neurite outgrowth in PC12 cultures; format: cell-based, rat; settings: NGF-treated; data not shown
[6] = system: chick embryo DRG ganglia; assay: Neurite outgrowth in dorsal root ganglia; format: cell-based; settings: 10 ng of mouse NGF; data not shown
How it was run: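 Dorsal root ganglia were dissected from 9-day-old chick embryos. They were cultured with test peptides at 10−7, 10−8 and 10−9 M, or with 10 ng mouse NGF. Neurite outgrowth was scored.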

[7] = system: Trk protein; assay: Trk tyrosine phosphorylation in PC12 cells overexpressing TrkA; format: cell-based; settings: 200 ng/ml NGF, 5 min
How it was run: (§2)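 Confluent B5 cells or TrkA-overexpressing PC12 cells (10–15-fold TrkA) were stimulated for 5 min with test peptide at 10−9 or 10−7 M, or with NGF at 200 ng/ml. Lysates were immunoprecipitated with a pan-Trk antibody against the TrkA C-terminus and run on 7.5% SDS-PAGE. Blots were probed overnight at 4°C with HRP-anti-phosphotyrosine (1:2,500) and detected by ECL. They were then stripped and reprobed with pan-Trk antibody as a loading control.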

[8] = system: Trk protein; assay: Trk tyrosine phosphorylation in B5 cells; format: cell-based, human; settings: 200 ng/ml NGF, 5 min
How it was run: as §2

[9] = system: Trk protein; settings: ref Kaplan et al., 1991; cited from earlier work

Molecule	Inhibition of 125I-LIP2 binding (in words) [1]	also measured
neurotensin	No significant inhibitory effect	
α-melanocyte stimulating hormone	No significant inhibitory effect	
epidermal growth factor	No significant inhibitory effect	
bombesin	No significant inhibitory effect	
aprotinin	No significant inhibitory effect	
methionine enkephalin	No significant inhibitory effect	
cytochrome c	No significant inhibitory effect	
substance P	No significant inhibitory effect	
ubiquitin	No significant inhibitory effect	
α2-macroglobulin	No significant inhibitory effect	
LIP2 (38aa synthetic peptide, sequence -40 to -3 of the rat NGF precursor), unlabelled		Kd [2]: 200 to 400 nM
somatostatin	No significant inhibitory effect	
vasoactive intestinal peptide [vasoactive intestinal peptide (VIP)]	No significant inhibitory effect	
vasopressin	No significant inhibitory effect	
[Tyr^8] bradykinin (RPPGFSPYR; Bradykinin; UniProt P01042 381-389, looked up, variant F8Y)		F-actin redistribution, control peptide ([3]; 10^−6 and 10^−7 M): had no effect
pepstatin A	No significant inhibitory effect	
leupeptin	No significant inhibitory effect	
125I-LIP2 (iodinated 38aa synthetic peptide, sequence -40 to -3 of the rat NGF precursor)		Kd, high affinity binding site [2]: 2.8 nM; Kd, low affinity binding site [2]: 48 nM
B1	did not show any significant inhibition	F-actin redistribution, NGF ([3]; 2 min at 37°C, 100 ng/ml NGF): more abundant ruffling; F-actin redistribution [4]: neither NGF nor the peptides induced F-actin rearrangement in B5 cells; also recorded: had no effect on B5 cells; Neurite outgrowth, NGF [5]: dense neurite outgrowth; Neurite outgrowth, NGF [6]: dense neurite outgrowth; Trk tyrosine phosphorylation, NGF [7]: phosphorylation of Trk; Trk tyrosine phosphorylation, NGF [8]: phosphorylation of Trk; Time to trk tyrosine phosphorylation by NGF [9]: ≤ 1 min
